From ChEMBL document CHEMBL3108770, “Discovery and biological evaluation of novel 1,4-benzoquinone and related resorcinol derivatives that inhibit 5-lipoxygenase” (Eur J Med Chem, 2013) come the findings set out here.

Assay [1] has as its target T1, Polyunsaturated fatty acid lipoxygenase ALOX15 (Homo sapiens, UniProt P16050).
T1 sequence (P16050 whole entry): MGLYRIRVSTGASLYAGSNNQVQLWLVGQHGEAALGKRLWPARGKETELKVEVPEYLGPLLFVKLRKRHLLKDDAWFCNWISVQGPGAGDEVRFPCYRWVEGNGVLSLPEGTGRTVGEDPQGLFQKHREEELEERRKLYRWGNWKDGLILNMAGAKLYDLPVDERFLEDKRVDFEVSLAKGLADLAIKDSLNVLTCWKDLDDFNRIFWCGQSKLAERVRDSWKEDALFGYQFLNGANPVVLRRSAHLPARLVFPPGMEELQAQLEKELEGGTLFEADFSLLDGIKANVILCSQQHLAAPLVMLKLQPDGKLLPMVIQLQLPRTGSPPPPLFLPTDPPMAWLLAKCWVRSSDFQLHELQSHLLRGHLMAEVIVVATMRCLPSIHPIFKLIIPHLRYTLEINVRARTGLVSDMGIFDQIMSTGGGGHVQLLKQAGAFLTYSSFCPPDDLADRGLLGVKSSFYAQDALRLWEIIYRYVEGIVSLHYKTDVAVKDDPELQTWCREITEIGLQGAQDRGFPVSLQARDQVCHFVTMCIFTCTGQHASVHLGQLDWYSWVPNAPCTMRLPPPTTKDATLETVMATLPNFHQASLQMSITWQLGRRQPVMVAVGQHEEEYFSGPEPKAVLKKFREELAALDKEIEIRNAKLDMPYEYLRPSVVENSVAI
The assay can be described thus: Inhibition of 15-LO in human PMNL using arachidonic acid as substrate preincubated for 15 mins. In a few lines:
(§1)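 PMNL were isolated from buffy coats by dextran sedimentation, Nycoprep centrifugation and hypotonic lysis of erythrocytes, then resuspended in PBS pH 7.4 with 1 mg/mL glucose and 1 mM CaCl₂. Cells were pre-incubated with compound for 15 min at 37 °C, then stimulated with A23187 plus AA for 10 min at 37 °C. 15-LO comes from eosinophils and 12-LO from adhering platelets in the preparation. After methanol/HCl stop and PGB₁ addition, metabolites were extracted and quantified by HPLC. Mean ± S.E.M., n = 3–4.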

Assay [2] addresses T2, Polyunsaturated fatty acid lipoxygenase ALOX15 (Homo sapiens) (UniProt P16050).
T2 sequence (whole entry): T1 sequence (P16050 whole entry)
Kind of assay: Inhibition of 15-LO in human PMNL using arachidonic acid as substrate assessed as residual activity at 10 uM preincubated for 15 mins. In a few lines: as §1

For assay [3], the target named is T3, Polyunsaturated fatty acid 5-lipoxygenase (Homo sapiens) (UniProt P09917).
T3 sequence (whole entry): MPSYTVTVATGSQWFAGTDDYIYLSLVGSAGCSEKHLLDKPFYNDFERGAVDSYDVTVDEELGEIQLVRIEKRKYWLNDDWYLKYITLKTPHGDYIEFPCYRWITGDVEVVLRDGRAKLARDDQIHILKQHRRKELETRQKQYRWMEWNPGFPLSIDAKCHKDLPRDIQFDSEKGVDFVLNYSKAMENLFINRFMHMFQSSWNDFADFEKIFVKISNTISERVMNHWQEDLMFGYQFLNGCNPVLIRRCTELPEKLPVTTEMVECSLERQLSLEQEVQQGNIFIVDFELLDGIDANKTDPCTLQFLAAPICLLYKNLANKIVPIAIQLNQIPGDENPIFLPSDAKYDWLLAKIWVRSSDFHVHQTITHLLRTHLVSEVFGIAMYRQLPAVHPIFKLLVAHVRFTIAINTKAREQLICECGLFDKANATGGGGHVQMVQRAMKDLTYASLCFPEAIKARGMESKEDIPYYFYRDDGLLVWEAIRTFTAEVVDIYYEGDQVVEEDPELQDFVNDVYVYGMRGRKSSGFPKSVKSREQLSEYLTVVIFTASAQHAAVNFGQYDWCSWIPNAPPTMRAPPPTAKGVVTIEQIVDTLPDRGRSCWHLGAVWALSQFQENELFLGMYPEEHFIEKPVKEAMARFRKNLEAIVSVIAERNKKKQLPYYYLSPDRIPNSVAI
The assay can be described thus: Inhibition of human recombinant 5-LO expressed in Escherichia coli BL21 using arachidonic acid as substrate assessed as residual activity at 10 uM after 10 mins.

For assay [4], the target named is T4, Polyunsaturated fatty acid lipoxygenase ALOX12 (Homo sapiens) (UniProt P18054).
T4 sequence (whole entry): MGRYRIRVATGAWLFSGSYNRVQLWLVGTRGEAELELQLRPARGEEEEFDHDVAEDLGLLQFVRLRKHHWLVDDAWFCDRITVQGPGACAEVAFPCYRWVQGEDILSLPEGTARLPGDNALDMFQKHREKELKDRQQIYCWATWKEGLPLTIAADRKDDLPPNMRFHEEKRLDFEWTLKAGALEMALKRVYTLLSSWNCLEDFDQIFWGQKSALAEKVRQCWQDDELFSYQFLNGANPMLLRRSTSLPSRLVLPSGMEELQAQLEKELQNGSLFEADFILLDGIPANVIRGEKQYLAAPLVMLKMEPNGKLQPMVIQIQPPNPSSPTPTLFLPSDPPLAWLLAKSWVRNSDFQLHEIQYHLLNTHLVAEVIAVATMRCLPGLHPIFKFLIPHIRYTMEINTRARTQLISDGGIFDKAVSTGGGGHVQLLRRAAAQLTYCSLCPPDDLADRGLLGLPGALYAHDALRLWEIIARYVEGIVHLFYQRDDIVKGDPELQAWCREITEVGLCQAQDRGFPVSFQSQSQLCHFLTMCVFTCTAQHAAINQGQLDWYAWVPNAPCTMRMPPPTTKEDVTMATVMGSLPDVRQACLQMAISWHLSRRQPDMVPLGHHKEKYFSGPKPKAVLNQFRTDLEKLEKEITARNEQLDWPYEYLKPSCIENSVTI
Kind of assay: Inhibition of 12-LO in human PMNL using arachidonic acid as substrate assessed as residual activity at 10 uM preincubated for 15 mins. In a few lines: as §1

Assay [5] addresses T5, Polyunsaturated fatty acid 5-lipoxygenase (Homo sapiens, UniProt P09917).
T5 sequence (P09917 whole entry): T3 sequence (whole entry)
The assay can be described thus: Inhibition of human recombinant 5-LO expressed in Escherichia coli BL21 using arachidonic acid as substrate after 10 mins. A digest of the protocol: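 Purified 5-LO was diluted in PBS/EDTA and pre-incubated with compound for 5–10 min at 4 °C, then pre-warmed for 30 s at 37 °C. The reaction was started with 2 mM CaCl₂ plus AA, run 10 min at 37 °C and stopped with ice-cold methanol. Products were analysed by HPLC.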

Assay [6] concerns the target T5, Polyunsaturated fatty acid 5-lipoxygenase. The assay can be described thus: Inhibition of 5-LO in human PMNL using arachidonic acid as substrate preincubated for 15 mins. In a few lines:
as §1

Assay [7] shares this target. Kind of assay: Competitive inhibition of human recombinant 5-LO expressed in Escherichia coli BL21 using 40 uM of arachidonic acid as substrate preincubated for 15 mins measured after 10 mins. A digest of the protocol: (§2)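 Purified 5-LO was pre-incubated with inhibitor or vehicle (0.1% DMSO) for 15 min at 4 °C, then warmed for 30 s at 37 °C. The reaction was started with 2 mM CaCl₂ plus AA at 2.5, 5, 10, 20 or 40 µM and run 10 min at 37 °C. Products were analysed by HPLC. Results are % of uninhibited control, mean ± S.E.M., n = 3.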

Assay [8] concerns the target T6, Polyunsaturated fatty acid lipoxygenase ALOX12 (Homo sapiens, UniProt P18054).
T6 sequence (P18054 whole entry): T4 sequence (whole entry)
Kind of assay: Inhibition of 12-LO in human PMNL using arachidonic acid preincubated for 15 mins. A digest of the protocol:
as §1

Assay [9] has as its target T5, Polyunsaturated fatty acid 5-lipoxygenase. Kind of assay: Competitive inhibition of human recombinant 5-LO expressed in Escherichia coli BL21 using 5 uM of arachidonic acid as substrate preincubated for 15 mins measured after 10 mins. A digest of the protocol: as §2
Assay [10] addresses T3, Polyunsaturated fatty acid 5-lipoxygenase (Homo sapiens). Kind of assay: Inhibition of 5-LO in human PMNL using arachidonic acid as substrate assessed as residual activity at 10 uM preincubated for 15 mins. In a few lines:
as §1

Usually IC50 stands for the concentration at which inhibition is half-maximal.

As to `O=C1C=C(Cc2ccc3ccccc3c2)C(=O)C=C1O`, the IC50 is over 10000 nM in [1]; 780 nM in assay [5]; 2300 nM in assay [6]; 310 nM in assay [7]; over 10000 nM in assay [8]; 970 nM in [9]. Moreover, the Activity in [2] stood at 147%; in assay [3], 8.7%; in assay [4] it was 71.9%; in assay [10], 5.3%.
